From ChEMBL document CHEMBL1146062, “Synthesis of 3-benzyl-2-substituted quinoxalines as novel monoamine oxidase A inhibitors” (Bioorg Med Chem Lett, 2006) come the findings set out here.

In general, pIC50 refers to the IC50 on a negative log10 scale, so that one unit is a factor of ten. As usually defined, the inhibition is the percentage by which the read-out fell short of the control. Read a high inhibition as strong suppression.

The target in data set [1] is T1, Amine oxidase [flavin-containing] B (Rattus norvegicus, UniProt P19643).
T1 sequence (P19643 whole entry): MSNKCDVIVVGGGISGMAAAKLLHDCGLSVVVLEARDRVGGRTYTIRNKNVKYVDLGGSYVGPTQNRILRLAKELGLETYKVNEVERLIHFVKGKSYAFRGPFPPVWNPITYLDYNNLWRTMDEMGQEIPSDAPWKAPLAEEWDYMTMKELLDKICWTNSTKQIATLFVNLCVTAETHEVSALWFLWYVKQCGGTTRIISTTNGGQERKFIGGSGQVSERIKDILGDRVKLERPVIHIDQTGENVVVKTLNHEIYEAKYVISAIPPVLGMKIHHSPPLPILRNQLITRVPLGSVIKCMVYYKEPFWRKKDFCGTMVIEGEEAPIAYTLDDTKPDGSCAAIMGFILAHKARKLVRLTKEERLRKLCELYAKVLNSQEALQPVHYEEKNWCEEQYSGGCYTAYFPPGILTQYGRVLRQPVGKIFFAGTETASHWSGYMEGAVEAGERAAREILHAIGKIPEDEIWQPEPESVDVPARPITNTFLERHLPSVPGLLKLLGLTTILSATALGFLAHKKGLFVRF
Briefly: Inhibition of rat liver mitochondria MAOB.

Data set [2] concerns Mus musculus. Briefly: Toxicity in mouse upto 250 mg/kg, po. The following applies: in vivo. Details: dose 250 mg/kg, route oral. It is filed as organism-based. The method, boiled down:
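Acute oral toxicity was assessed in male mice. Tolerability and mortality were recorded at doses up to […].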

Data set [3] relates to Mus musculus. Description: Toxicity in mouse upto 125 mg/kg administered by parenteral route. The data set is classed as organism-based. The arrangement: dose 125 mg/kg. The following applies: in vivo.
The target in data set [4] is T2, Amine oxidase [flavin-containing] A (Rattus norvegicus, UniProt P21396).
T2 sequence (P21396 whole entry): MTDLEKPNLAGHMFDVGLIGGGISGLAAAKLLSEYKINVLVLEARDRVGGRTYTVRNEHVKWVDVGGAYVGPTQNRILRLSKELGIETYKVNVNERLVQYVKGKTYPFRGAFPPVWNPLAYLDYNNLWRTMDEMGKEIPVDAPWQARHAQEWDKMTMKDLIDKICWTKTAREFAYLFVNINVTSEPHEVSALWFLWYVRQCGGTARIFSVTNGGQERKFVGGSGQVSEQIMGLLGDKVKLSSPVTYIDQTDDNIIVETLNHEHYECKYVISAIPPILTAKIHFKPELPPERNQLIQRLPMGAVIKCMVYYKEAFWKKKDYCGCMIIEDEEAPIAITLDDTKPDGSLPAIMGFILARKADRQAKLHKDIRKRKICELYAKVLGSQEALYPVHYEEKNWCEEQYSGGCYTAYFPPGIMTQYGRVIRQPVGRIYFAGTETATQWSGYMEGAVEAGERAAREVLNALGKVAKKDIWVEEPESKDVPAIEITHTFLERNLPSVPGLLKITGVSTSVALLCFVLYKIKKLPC
Briefly: Inhibition of rat liver mitochondria MAOA at 100 uM. The method, boiled down: (§1)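 MAO-A activity was measured in rat liver mitochondria with serotonin (5HT) as substrate. Test compounds were used at a final concentration of 1 × 10^-4 M, and inhibition was determined.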

The target of data set [5] is T2, Amine oxidase [flavin-containing] A. Briefly: Inhibition of rat liver mitochondria MAOA. In short, it runs like this:
as §1

pIC50: −log10 of the molar value.

With `OCCNc1nc2ccccc2nc1Cc1ccccc1`, the pIC50 in data set [1] is 4.07; in data set [5], 8.43. In addition, the Activity result in the data set with Mus musculus [2] and with Mus musculus [3] was “Non-toxic” each time. This compound gave an inhibition at 100 µM in data set [4] of 46%.
As to `NNc1nc2ccccc2nc1Cc1ccc(Cl)cc1`, the results for the pIC50 in data set [1] and in data set [5] were 3.24 and 8.68, respectively. For the same compound, the Activity result in the data set on Mus musculus [2] and in the data set with Mus musculus [3] was “Non-toxic” throughout. In data set [4], this compound displayed an inhibition at 100 µM of 49.5%.
`c1ccc(Cc2nc3ccccc3nc2NCCN2CCOCC2)cc1`: the figures for the pIC50 in data set [1] and in data set [5] were 3.08 and 8.89, respectively. Also, the Activity entry with Mus musculus [2] and with Mus musculus [3] was “Non-toxic” throughout. This compound came in with an inhibition at 100 µM in data set [4] of 46.1%.
Consider `Clc1ccc(Cc2nc3ccccc3nc2NCCN2CCOCC2)cc1`, for which the values for the pIC50 in data set [1] and in data set [5] were 3.44 and 8.77, respectively. In addition, the Activity result in the data set with Mus musculus [2] and with Mus musculus [3] was “Non-toxic” in each case. Further, the inhibition at 100 µM in data set [4] came to 50.5%.
As for `NNc1nc2ccccc2nc1Cc1ccccc1`, the pIC50 in data set [1] is 3.08; in data set [5], 8.06. Moreover, the Activity result in the data set on Mus musculus [2] and with Mus musculus [3] was “Non-toxic” each time. In addition, in data set [4], the inhibition at 100 µM turned out to be 54.1%.
Consider `Clc1cc2nc(Cc3ccccc3)c(NCCN3CCOCC3)nc2cc1Cl`, for which the pIC50 in data set [1] was 3.02; in data set [5], 7.14. Besides, the Activity result in the data set with Mus musculus [2] and in the data set with Mus musculus [3] was “Non-toxic” each time. This compound also had an inhibition at 100 µM in data set [4] of 40%.
Regarding `CNCCNc1nc2ccccc2nc1Cc1ccccc1`, the results for the pIC50 in data set [1] and in data set [5] were 3.10 and 7.04, respectively. In addition, the Activity result in the data set with Mus musculus [2] and in the data set on Mus musculus [3] was “Non-toxic” in each case. The same compound came in with an inhibition at 100 µM in data set [4] of 40.9%.
On to `NNc1nc2cc(Cl)c(Cl)cc2nc1Cc1ccccc1`, for which the pIC50 is 4.13 in data set [1] and 8.12 in data set [5]. The Activity result in the data set on Mus musculus [2] and in the data set with Mus musculus [3] was “Non-toxic” throughout. The compound further returned an inhibition at 100 µM in data set [4] of 42%.
